In brackets after ≈: the same amount, converted by molar mass. Activity calls are given as the source filed them. No cut-off for these calls is given here.
Legend:
Escherichia coli [1] = assay: Antibacterial activity against Escherichia coli ATCC 10536; type: functional
Pseudomonas aeruginosa [2] = assay: Antibacterial activity against Pseudomonas aeruginosa ATCC 27853 assessed as diameter of inhibition zone at 200 ug per disc after 24 hrs by agar disc diffusion method; type: functional; conditions: ATCC 27853, 24 h, read-out: DIZ
Procedure, shortened: (§1)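 Agar disc diffusion. Compounds at 20 mg mL⁻¹ in DMSO, filter-sterilised. 100 µL of 10⁸ CFU mL⁻¹ bacteria spread on nutrient agar. 6 mm discs carried 10 µl (200 µg per disc), with DMSO discs as negative control. Incubation 24 h at 37 °C. Read-out is inhibition zone diameter, mean of 3 repeats (±1 mm).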

Klebsiella pneumoniae [3] = assay: Antibacterial activity against Klebsiella pneumoniae ATCC 10031 assessed as diameter of inhibition zone at 200 ug per disc after 24 hrs by agar disc diffusion method; type: functional; conditions: ATCC 10031, 24 h, read-out: DIZ; procedure, shortened: as §1
Salmonella paratyphi [4] = assay: Antibacterial activity against Salmonella paratyphi A serotype ATCC 5702; type: functional, Salmonella enterica subsp. enterica serovar Paratyphi A
Salmonella paratyphi [5] = assay: Antibacterial activity against Salmonella paratyphi A serotype ATCC 5702 assessed as diameter of inhibition zone at 200 ug per disc after 24 hrs by agar disc diffusion method; type: functional, Salmonella enterica subsp. enterica serovar Paratyphi A; conditions: Salmonella enterica, ATCC 5702, 24 h; read-out: DIZ; procedure, shortened: as §1
Candida albicans [6] = assay: Antifungal activity against Candida albicans ATCC 10231; type: functional
Aspergillus niger [7] = assay: Antifungal activity against Aspergillus niger ATCC 16404; type: functional
Klebsiella pneumoniae [8] = assay: Antibacterial activity against Klebsiella pneumoniae ATCC 10031; type: functional
Candida albicans [9] = assay: Antifungal activity against Candida albicans ATCC 10231 assessed as diameter of inhibition zone at 200 ug per disc after 48 hrs by agar disc diffusion method; type: functional; conditions: ATCC 10231, 48 h, read-out: DIZ
Procedure, shortened: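 Yeast tested by agar disc diffusion. Compounds at 20 mg mL⁻¹ in DMSO, filter-sterilised. 6 mm discs carried 10 µl (200 µg per disc), with DMSO discs as negative control. Incubation 48 h at 30 °C. Zone diameter was averaged over 3 repeats (±1 mm).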

Staphylococcus aureus [10] = assay: Antibacterial activity against Staphylococcus aureus ATCC 29737 assessed as diameter of inhibition zone at 200 ug per disc after 24 hrs by agar disc diffusion method; type: functional; conditions: ATCC 29737, 24 h, read-out: DIZ; procedure, shortened: as §1
Shigella dysenteriae [11] = assay: Antibacterial activity against Shigella dysenteriae PTCC 1188 assessed as diameter of inhibition zone at 200 ug per disc after 24 hrs by agar disc diffusion method; type: functional; conditions: PTCC 1188, 24 h, read-out: DIZ; procedure, shortened: as §1
Staphylococcus aureus [12] = assay: Antibacterial activity against Staphylococcus aureus ATCC 29737; type: functional
Pseudomonas aeruginosa [13] = assay: Antibacterial activity against Pseudomonas aeruginosa ATCC 27853; type: functional
Aspergillus brasiliensis [14] = assay: Antifungal activity against Aspergillus brasiliensis PTCC 5011 assessed as diameter of inhibition zone at 200 ug per disc after 72 hrs by agar disc diffusion method; type: functional; conditions: PTCC 5011, 72 h, read-out: DIZ
Procedure, shortened: (§2)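 Agar disc diffusion against mold. Compounds at 20 mg mL⁻¹ in DMSO, filter-sterilised. 6 mm discs carried 10 µl (200 µg per disc), with DMSO discs as negative control. Incubation 72 h at 30 °C. Read-out is growth inhibition zone diameter, mean of 3 repeats (±1 mm).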

Aspergillus niger [15] = assay: Antifungal activity against Aspergillus niger ATCC 16404 assessed as diameter of inhibition zone at 200 ug per disc after 72 hrs by agar disc diffusion method; type: functional; conditions: ATCC 16404, 72 h, read-out: DIZ; procedure, shortened: as §2
[16] = target: Acetylcholinesterase (Electrophorus electricus) (UniProt O42275); assay: Inhibition of electric eel AChE using acetylthiocholine iodide as substrate pretreated for 15 mins followed by substrate addition measured for 6 mins by Ellman's method
Procedure, shortened: (§3)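 Ellman spectrophotometric assay in 0.1 M phosphate buffer pH 8.0 with DTNB, 25 °C. AChE (electric eel, Type V-S) or BChE was preincubated 15 min with compound before adding acetylthiocholine iodide or butyrylthiocholine iodide, respectively. Absorbance change at 412 nm was read for 6 min. Five concentrations were tested in triplicate, corrected by a nonenzymatic blank, with a no-inhibitor reference.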

Escherichia coli [17] = assay: Antibacterial activity against Escherichia coli ATCC 10536 assessed as diameter of inhibition zone at 200 ug per disc after 24 hrs by agar disc diffusion method; type: functional; conditions: ATCC 10536, 24 h, read-out: DIZ; procedure, shortened: as §1
[18] = test system: Staphylococcus epidermidis; assay: Antibacterial activity against Staphylococcus epidermidis ATCC 12228; type: functional
Shigella dysenteriae [19] = assay: Antibacterial activity against Shigella dysenteriae PTCC 1188; type: functional
Proteus vulgaris [20] = assay: Antibacterial activity against Proteus vulgaris PTCC 1182 assessed as diameter of inhibition zone at 200 ug per disc after 24 hrs by agar disc diffusion method; type: functional; conditions: PTCC 1182, 24 h, read-out: DIZ; procedure, shortened: as §1
[21] = test system: Staphylococcus epidermidis; assay: Antibacterial activity against Staphylococcus epidermidis ATCC 12228 assessed as diameter of inhibition zone at 200 ug per disc after 24 hrs by agar disc diffusion method; type: functional; conditions: ATCC 12228, 24 h, read-out: DIZ; procedure, shortened: as §1
Proteus vulgaris [22] = assay: Antibacterial activity against Proteus vulgaris PTCC 1182; type: functional
Cholinesterase = Cholinesterase (Equus caballus, UniProt P81908); assay: Inhibition of equine serum BChE using butyrylthiocholine iodide as substrate pretreated for 15 mins followed by substrate addition measured for 6 mins by Ellman's method; conditions: read-out: IC50; procedure, shortened: as §3
Bacillus spizizenii [23] = assay: Antibacterial activity against Bacillus subtilis ATCC 6633; type: functional
Bacillus spizizenii [24] = assay: Antibacterial activity against Bacillus subtilis ATCC 6633 assessed as diameter of inhibition zone at 200 ug per disc after 24 hrs by agar disc diffusion method; type: functional; conditions: ATCC 6633, 24 h, read-out: DIZ; procedure, shortened: as §1
Aspergillus brasiliensis [25] = assay: Antifungal activity against Aspergillus brasiliensis PTCC 5011; type: functional
[26] = Salmonella enterica subsp. enterica serovar Paratyphi A

Acetylcholinesterase (Electrophorus electricus), sequence (O42275 24-633 limits assumed): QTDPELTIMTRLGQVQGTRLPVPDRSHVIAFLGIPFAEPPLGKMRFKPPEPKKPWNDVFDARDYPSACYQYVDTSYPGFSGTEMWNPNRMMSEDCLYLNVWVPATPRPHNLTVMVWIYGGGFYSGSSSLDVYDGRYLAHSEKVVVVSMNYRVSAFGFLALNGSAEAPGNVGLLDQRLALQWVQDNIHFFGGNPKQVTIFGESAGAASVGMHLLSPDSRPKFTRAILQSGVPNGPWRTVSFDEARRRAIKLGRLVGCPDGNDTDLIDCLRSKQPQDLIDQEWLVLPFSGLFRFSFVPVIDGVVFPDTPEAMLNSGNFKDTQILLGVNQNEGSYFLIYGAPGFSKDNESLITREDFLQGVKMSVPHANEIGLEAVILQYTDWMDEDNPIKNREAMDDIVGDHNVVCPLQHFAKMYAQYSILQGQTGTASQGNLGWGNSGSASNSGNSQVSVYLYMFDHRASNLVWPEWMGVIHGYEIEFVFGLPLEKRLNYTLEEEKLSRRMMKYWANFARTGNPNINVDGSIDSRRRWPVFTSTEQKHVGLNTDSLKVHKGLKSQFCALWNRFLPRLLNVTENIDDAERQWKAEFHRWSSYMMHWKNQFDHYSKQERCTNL
Cholinesterase, sequence (P81908 whole entry): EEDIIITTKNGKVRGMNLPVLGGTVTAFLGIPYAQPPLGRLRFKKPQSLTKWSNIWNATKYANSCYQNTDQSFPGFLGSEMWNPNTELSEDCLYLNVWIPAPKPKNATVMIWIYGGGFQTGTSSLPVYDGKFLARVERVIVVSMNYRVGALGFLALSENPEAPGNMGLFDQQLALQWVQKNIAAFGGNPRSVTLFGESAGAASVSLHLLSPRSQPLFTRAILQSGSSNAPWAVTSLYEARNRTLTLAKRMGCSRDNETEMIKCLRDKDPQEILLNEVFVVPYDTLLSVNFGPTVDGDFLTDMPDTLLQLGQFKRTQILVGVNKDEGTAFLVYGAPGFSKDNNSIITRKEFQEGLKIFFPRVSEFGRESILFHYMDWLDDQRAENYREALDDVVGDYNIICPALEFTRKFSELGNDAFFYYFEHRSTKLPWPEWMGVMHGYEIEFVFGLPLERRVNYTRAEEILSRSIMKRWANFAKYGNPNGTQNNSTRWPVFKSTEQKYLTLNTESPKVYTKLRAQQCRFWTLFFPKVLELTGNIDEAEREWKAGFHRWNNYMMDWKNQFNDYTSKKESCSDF

| SMILES | MIC (Escherichia coli [1]) | zone of inhibition at 200 µg/disc (Pseudomonas aeruginosa [2]) [mm] | zone of inhibition at 200 µg/disc (Klebsiella pneumoniae [3]) [mm] | zone of inhibition at 200 µg/disc (Salmonella paratyphi [5]) [mm] | MIC (Candida albicans [6]) [mg/L] | MIC (Aspergillus niger [7]) | MIC (Klebsiella pneumoniae [8]) | zone of inhibition at 200 µg/disc (Candida albicans [9]) [mm] | zone of inhibition at 200 µg/disc (Staphylococcus aureus [10]) [mm] | zone of inhibition at 200 µg/disc (Shigella dysenteriae [11]) [mm] | MIC (Staphylococcus aureus [12]) [mg/L] | MIC (Pseudomonas aeruginosa [13]) | zone of inhibition at 200 µg/disc (Aspergillus brasiliensis [14]) [mm] | zone of inhibition at 200 µg/disc (Aspergillus niger [15]) [mm] | inhibition [16] | zone of inhibition at 200 µg/disc (Escherichia coli [17]) [mm] | MIC [18] | MIC (Shigella dysenteriae [19]) | zone of inhibition at 200 µg/disc (Proteus vulgaris [20]) [mm] | zone of inhibition at 200 µg/disc [21] [mm] | other results |
| --- | --- | --- | --- | --- | --- | --- | --- | --- | --- | --- | --- | --- | --- | --- | --- | --- | --- | --- | --- | --- | --- |
| O=[N+]([O-])c1ccc2oc(C3=Nc4ccccc4SC(c4cccc5ccccc45)C3)cc2c1 (centres undefined) | inactive | < 6 | 11 | 11 | 2.5 (≈ 5.55 µM) | inactive | 50 mg/L (≈ 111 µM) | 13 | 20 | < 6 | 0.25 (≈ 0.555 µM) | inactive | < 6 | < 6 | inactive | < 6 | 0.25 mg/L (≈ 0.555 µM) | inactive | < 6 | 30 | MIC (Salmonella paratyphi [4]; Salmonella enterica): 50 mg/L (≈ 111 µM); MIC (Proteus vulgaris [22]): inactive; IC50 (Cholinesterase): 55 µM; MIC (Bacillus spizizenii [23]): 0.125 mg/L (≈ 0.277 µM); zone of inhibition at 200 µg/disc (Bacillus spizizenii [24]): 15 mm; MIC (Aspergillus brasiliensis [25]): inactive |
| Brc1ccc2oc(C3=Nc4ccccc4SC(c4cccc5ccccc45)C3)cc2c1 (centres undefined) | inactive | < 6 | < 6 | < 6 | 25 (≈ 51.6 µM) | inactive | inactive | 14 | 10 | 14 | 5 (≈ 10.3 µM) | inactive | < 6 | < 6 | inactive | < 6 | inactive | 50 mg/L (≈ 103 µM) | 19 | < 6 | MIC (Salmonella paratyphi [4]; [26]): inactive; MIC (Proteus vulgaris [22]): 12.5 mg/L (≈ 25.8 µM); IC50 (Cholinesterase): 17 µM; MIC (Bacillus spizizenii [23]): 5 mg/L (≈ 10.3 µM); zone of inhibition at 200 µg/disc (Bacillus spizizenii [24]): 12 mm; MIC (Aspergillus brasiliensis [25]): inactive |
| O=[N+]([O-])c1ccc2oc(C3=Nc4ccccc4SC(c4ccccc4F)C3)cc2c1 (centres undefined) | 50 mg/L (≈ 119 µM) | < 6 | < 6 | < 6 | 0.125 (≈ 0.299 µM) | inactive | inactive | 19 | 17 | < 6 | 2.5 (≈ 5.97 µM) | inactive | < 6 | < 6 | inactive | 12 | 5 mg/L (≈ 11.9 µM) | inactive | 23 | 10 | MIC (Salmonella paratyphi [4]; [26]): inactive; MIC (Proteus vulgaris [22]): 0.125 mg/L (≈ 0.299 µM); IC50 (Cholinesterase): 22 µM; MIC (Bacillus spizizenii [23]): inactive; zone of inhibition at 200 µg/disc (Bacillus spizizenii [24]): < 6 mm; MIC (Aspergillus brasiliensis [25]): inactive |
| Fc1ccccc1C1CC(c2cc3cc(Br)ccc3o2)=Nc2ccccc2S1 (centres undefined) | inactive | 15 | < 6 | 11 | 25 (≈ 55.3 µM) | inactive | inactive | 13 | 10 | < 6 | 5 (≈ 11.1 µM) | 50 mg/L (≈ 111 µM) | < 6 | < 6 | inactive | < 6 | 5 mg/L (≈ 11.1 µM) | inactive | < 6 | 9 | MIC (Salmonella paratyphi [4]; Salmonella enterica): 50 mg/L (≈ 111 µM); MIC (Proteus vulgaris [22]): inactive; IC50 (Cholinesterase): 13.7 µM; MIC (Bacillus spizizenii [23]): inactive; zone of inhibition at 200 µg/disc (Bacillus spizizenii [24]): < 6 mm; MIC (Aspergillus brasiliensis [25]): inactive |
